Results pooled from the literature.
Compare with care: the assays were run in different laboratories.
CYP3A7: Cytochrome P450 3A7 (CYP3A7, Homo sapiens, UniProt P24462)

SMILES | tested on | assay | system | setting | quantity | result
O=S(=O)(O)C(F)(F)C(F)(F)C(F)(F)C(F)(F)C(F)(F)C(F)(F)C(F)(F)C(F)(F)F | CYP3A7 | enzyme activity, inhibitor, fluorescence | – | – | IC50 | 20.4 µM
COC(=O)N[C@H](C(=O)NN(CC[C@@]1(Cc2ccccc2)C(=O)N([C@H]2c3ccccc3C[C@H]2O[Si](C)(C)C(C)(C)C)C[C@@H]1O[Si](C)(C)C(C)(C)C)Cc1ccc(Br)cc1)C(C)(C)C | MT4 | cell growth or viability, XTT | – | 5 days | CC50 | > 50 µM
C=C(C)[C@@]12O[C@@]3(/C=C/C=C/CCCCC)O[C@@H]1[C@@H]1[C@@H]4O[C@]4(CO)[C@@H](O)[C@]4(O)C(=O)C(C)=C[C@H]4[C@@]1(O3)[C@H](C)[C@H]2OC(=O)c1ccccc1 | MT4 | cell growth or viability, ATP luminescence | – | 96 h | IC50 | > 0.034 µM
COC(=O)N[C@H](C(=O)NN(CC[C@]1(Cc2ccccc2)C(=O)N([C@H]2c3ccccc3C[C@H]2O)C[C@@H]1O)Cc1ccc(Br)cc1)C(C)(C)C | MT4 | cell growth or viability, XTT | – | 5 days | CC50 | > 50 µM
CCCCCC/C=C/CC(=O)O[C@@]12[C@H](OC(=O)c3ccccc3)[C@@H](C)[C@@]3(O)[C@@H](C=C(CO)C[C@]4(O)C(=O)C(C)=C[C@@H]34)[C@@H]1C2(C)C | MT4 | cell growth or viability, ATP luminescence | – | – | CC50 | > 7 µM
Cc1ncc2n1-c1ccc(Cl)cc1C(c1ccccc1F)=NC2 | – | metabolic stability | male rat, liver microsomes | 1 µM, 30 min | compound remaining | < 7%
C=C(C)[C@@]12O[C@@]3(/C=C/C=C/C=C/CCC)O[C@@H]1[C@@H]1[C@@H]4O[C@]4(CO)[C@@H](O)[C@]4(O)C(=O)C(C)=C[C@H]4[C@@]1(O3)[C@H](C)[C@H]2OC(=O)/C=C/c1ccc(O)c(OC)c1 | MT4 | cell growth or viability, ATP luminescence | – | 96 h | IC50 | > 0.034 µM
O=S(=O)(O)C(F)(F)C(F)(F)C(F)(F)C(F)(F)C(F)(F)C(F)(F)F | CYP3A7 | enzyme activity, inhibitor | – | 10 µM, pH 7.4 | inhibition | 29.1%
CCCC/C=C/C=C/CC(=O)O[C@@]12[C@H](OC(=O)c3ccccc3)[C@@H](C)[C@]3(O)[C@@H]4C=C(C)C(=O)[C@@]4(O)[C@H](O)C(CO)=C[C@H]3[C@@H]1C2(C)C | MT4 | cell growth or viability, ATP luminescence | – | – | CC50 | > 7 µM
CC[C@H](C)[C@H]1C(=O)N2CCC[C@H]2C(=O)O[C@H](C(C)(C)C)C[C@@H](C)C[C@H](O)[C@H](C)C2=N[C@H](CCC(=O)N[C@@H](Cc3ccc(OC)cc3)C(=O)N(C)[C@@H](C)C(=O)N1C)CS2 | – | metabolic stability | female CD-1 mouse, liver microsomes | 1 µM, 0 h, pH 7.4 | compound remaining | 100%
C=C(C)[C@@]12O[C@@]3(/C=C/C=C/C=C/CCC)O[C@@H]1[C@@H]1[C@@H]4O[C@]4(CO)[C@@H](O)[C@]4(O)C(=O)C(C)=C[C@H]4[C@@]1(O3)[C@H](C)[C@H]2OC(=O)/C=C/c1ccccc1 | MT4 | cell growth or viability, ATP luminescence | – | 96 h | IC50 | > 0.034 µM
Cc1ncc2n1-c1ccc(Cl)cc1C(c1ccccc1F)=NC2 | – | metabolic stability | Sprague-Dawley rat, hepatocytes | 1 µM, 4 h | compound remaining | 0.3%
C=C(C)[C@@]12O[C@@]3(/C=C/C=C/CCCCC)O[C@@H]1[C@@H]1[C@@H]4O[C@]4(CO)[C@@H](O)[C@]4(O)C(=O)C(C)=C[C@H]4[C@@]1(O3)[C@H](C)[C@H]2OC(=O)/C=C/c1ccc(O)cc1 | MT4 | cell growth or viability, ATP luminescence | – | 96 h | IC50 | > 0.034 µM
C#Cc1ccc2c(c1)C(c1ccccc1F)=N[C@@H](C)c1c(C(=O)OCC(F)(F)F)ncn1-2 | – | metabolic stability | mouse, liver microsomes | 20 min | compound remaining | < 5%
